Source: PubChem (several laboratories)
bCat nuc transl: beta-catenin nuclear translocation modulation; HeLa beta-catenin nuclear translocation, immunofluorescence imaging; nuclear translocation activity, % at 5 µM; 190,000 tested, 0.3% active; AID 1665;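 active = nuclear translocation activity above 50% at 5 µM, with a well cell count of 50 or more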;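 note: per-cell ratio of nuclear to cytoplasmic median beta-catenin stain intensity; plate controls were DMSO negative control for no effect and GSK-3 inhibitor IX positive control for full effect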
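Assay system: human HeLa cells, native beta-catenin; doses: 5 µM primary, 0.02–20 µM confirmation; incubation: compound treatment 24 h, 37°C, 5% CO2; technique: fluorescence imaging of beta-catenin antibody stain plus DAPI; measure: % activation, nuclear-to-cytoplasmic median beta-catenin signal ratio per cell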
Rad51 HR inh: blocks human Rad51 in homologous recombination. hRad51 DNA strand exchange, fluorescence dequenching. inhibition, % at 10 µM. 200,000 tested, 0.085% active;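 active = inhibition above 40% at the single screening dose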;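 note: 0% = DMSO control wells and 100% = blanks with heterologous ssDNA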
Target sequence (Q06609 whole entry, looked up): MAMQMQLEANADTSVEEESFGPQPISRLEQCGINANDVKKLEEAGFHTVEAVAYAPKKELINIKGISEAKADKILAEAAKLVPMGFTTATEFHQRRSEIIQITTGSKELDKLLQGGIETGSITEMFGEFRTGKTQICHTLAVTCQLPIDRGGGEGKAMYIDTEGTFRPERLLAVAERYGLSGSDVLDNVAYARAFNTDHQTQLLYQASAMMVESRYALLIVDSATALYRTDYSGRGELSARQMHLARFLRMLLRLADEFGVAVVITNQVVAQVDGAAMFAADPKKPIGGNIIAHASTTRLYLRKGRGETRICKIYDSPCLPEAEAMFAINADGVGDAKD
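System: human Rad51 nucleoprotein filaments preassembled on unlabelled ssDNA. Reagent: labelled 47-mer dsDNA for strand exchange. Schedule: 30-min compound preincubation and 15-min exchange, both room temperature. Measured by: FRET fluorescence dequenching, excitation 485 nm, emission 520 nm. Read-out: Fluorescence-based percent inhibition, control- and blank-normalised. Benchmarks: plate controls and plate blanks.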
TbHK1 inh: blocks Trypanosoma brucei hexokinase 1 activity. recombinant TbHK1, G6PDH-coupled NADH A340. inhibition, % at 10 µM. 220,000 tested, 0.11% active. AID 1430;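 active = inhibition of 50% or more in the single-dose primary screen; inactive = inhibition below 50%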
Dynein transport: blocks dynein driven cargo transport along microtubules | 3617.4 mouse cells, GR-EGFP nuclear translocation imaging; test concentration mostly 20 µM; stimulated with dexamethasone, 1 µM; stronger effect = lower value | z-score, hits read low | 220,000 tested, 0.47% active | AID 1381;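 active = plate z-score of nuclear minus cytoplasmic receptor signal below a set negative limit, without overly bright fluorescence or cell loss, cut at about -3.5 in these data, passing the limit was not always enough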;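 note: z-score of nuclear minus cytoplasmic ring GR-EGFP intensity difference per well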
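Buffer or medium: Induction medium lacking tetracycline, stripped serum | Also added: Dexamethasone agonist, 1.0 µM final, for 30 min | Timing: 48 h induction, 1 h compound, 30 min dex at 37 °C | Detection: Formaldehyde fixation, Hoechst nuclear stain, 10x automated fluorescence imaging | Measure: Nuclear versus cytoplasmic GR-EGFP signal, averaged per well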
MT stabilizer: microtubule stabilization, imaging screen | AID 2205 | 200,000 tested, 0.83% active | HeLa tubulin immunostaining HCS, 24 h; share of cells brighter than vehicle mean+2SD | % tubulin-high responders, % at 10 µM;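 active = plate Z-score above 3 for both tubulin-high and condensed-nucleus cell shares, with cell loss under 80%, at 10 µM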;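 note: anti alpha tubulin signal scored within the nucleus-defined area of each cell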
* hit, by the source's call. An excerpt weighted towards active compounds, which were near 1.5% of everything screened.

What do the screens show for `Cc1[nH]n(-c2ccccc2)c(=O)c1CCOC(=O)c1cccc(C(F)(F)F)c1`?
Rad51 HR inh: 1; TbHK1 inh: 1; Dynein transport: -0.97; MT stabilizer: 4

Results for C1=C(c2ccccc2)Nc2ncnn2C1c1ccccc1 (stereo unspecified) ?
Rad51 HR inh: 3

How did CCN(CC)S(=O)(=O)c1ccc(Cl)c(NC(=O)COC(=O)c2cccn2C)c1 do in these assays?
bCat nuc transl: -1; Rad51 HR inh: -14; TbHK1 inh: 9; Dynein transport: 1.7; MT stabilizer: 18*

Results for CC(C)NC(=O)c1sc2nc(-c3cccs3)cc(-c3cccs3)c2c1N ?
bCat nuc transl: -3; Rad51 HR inh: -38; TbHK1 inh: -24; Dynein transport: 0.22; MT stabilizer: 2

What do the screens show for `Cc1cc(C)cc(C(=O)N2CC(=O)Nc3ccccc32)c1`?
bCat nuc transl: 154*; Rad51 HR inh: 5; TbHK1 inh: 1; Dynein transport: -0.36; MT stabilizer: 28*

How did CCOC(=O)N1CCN(C(=O)c2cc(COc3ccc4ncccc4c3)on2)CC1 do in these assays?
bCat nuc transl: 3; Rad51 HR inh: -6; TbHK1 inh: -2; Dynein transport: -0.31; MT stabilizer: 3

How did CCC(C)NC(=O)c1cc2cc3ccc(OC)cc3nc2s1 (stereo unspecified) do in these assays?
Rad51 HR inh: 1; TbHK1 inh: -26; Dynein transport: -0.34; MT stabilizer: 1

What do the screens show for `COc1ccc(-c2c/c(=N\c3nc(-c4ccccc4)c(C)s3)c3ccccc3o2)cc1O`?
bCat nuc transl: 165*; Rad51 HR inh: 6; TbHK1 inh: -37; Dynein transport: 2.4; MT stabilizer: 7

Results for COc1ccc(Nc2nc3cc(C)ccc3cc2C#N)c(OC)c1 ?
bCat nuc transl: 23; Rad51 HR inh: -26; TbHK1 inh: -17; Dynein transport: 0.4; MT stabilizer: 21*

How did COc1ccc(OC)c(C2CC(=O)c3c([nH]c(C(=O)OCC4CCCO4)c3C)C2)c1 (stereo unspecified) do in these assays?
bCat nuc transl: -2; Rad51 HR inh: 5; TbHK1 inh: 1; Dynein transport: -1.8; MT stabilizer: 31*

What do the screens show for `COC(=O)C1(C(F)(F)F)N=C(N(C)C)OC(N(C)C)=N1`?
bCat nuc transl: -1; Rad51 HR inh: -7; TbHK1 inh: -6; Dynein transport: -0.088; MT stabilizer: 3

Results for Cc1cc(C)n(-c2nc3c(c(=O)[nH]c(=O)n3C)n2Cc2ccc(F)cc2)n1 ?
bCat nuc transl: -1; Rad51 HR inh: 66*; TbHK1 inh: 1; Dynein transport: -0.13; MT stabilizer: 1

Results for O=c1c(Br)c(Br)cnn1-c1ccccc1 ?
bCat nuc transl: -1; Rad51 HR inh: 16; TbHK1 inh: -5; Dynein transport: -5.8*; MT stabilizer: 7

What do the screens show for `COc1cc(C)c(S(=O)(=O)N2CCN=C2c2ccccc2)cc1C`?
bCat nuc transl: -6; Rad51 HR inh: -2; TbHK1 inh: 15; Dynein transport: 2.7; MT stabilizer: 4

How did CCc1ccccc1N1CC23C=CC(O2)C(C(=O)OC)C3C1=O (stereo unspecified) do in these assays?
bCat nuc transl: 0; Rad51 HR inh: -5; TbHK1 inh: 1; Dynein transport: 0.84; MT stabilizer: 1

Results for CC1(C)COC(c2cc([N+](=O)[O-])ccc2Cl)=N1 ?
bCat nuc transl: -6; Rad51 HR inh: 4; TbHK1 inh: -11; Dynein transport: 0.27; MT stabilizer: 1

How did CCOC(=O)C1=C(C)NC(=O)NC1c1ccoc1 (stereo unspecified) do in these assays?
bCat nuc transl: 0; Rad51 HR inh: 6; TbHK1 inh: -6; Dynein transport: -0.55; MT stabilizer: 3

What do the screens show for `COCCCNC1=C(Cl)C(=O)c2ccccc2C1=O`?
bCat nuc transl: 2; Rad51 HR inh: 19; TbHK1 inh: -7; Dynein transport: 0.47

What do the screens show for `COc1ccc(Br)cc1C1NC(=O)NC(C)=C1C(=O)N(C)C` (stereo unspecified)?
bCat nuc transl: -1; Rad51 HR inh: -9; TbHK1 inh: -2; Dynein transport: -0.047; MT stabilizer: 2

Results for COc1cc2cccc(OC)c(=O)c2c(OC)c1OC ?
bCat nuc transl: 2; Rad51 HR inh: 1; TbHK1 inh: -13; Dynein transport: 0.067; MT stabilizer: 4

How did Cc1c(C(=O)O)sc2nc(C)n(C)c(=O)c12 do in these assays?
Rad51 HR inh: -10; TbHK1 inh: 8; Dynein transport: -0.24; MT stabilizer: 6

Results for CCCCC(=NCCc1c(C)[nH]c2ccc(OC)cc12)C1=C(O)CC(c2ccccc2)CC1=O (stereo unspecified) ?
bCat nuc transl: 17; Rad51 HR inh: 5; TbHK1 inh: -2; Dynein transport: -0.53; MT stabilizer: 17*

How did CN(C)S(=O)(=O)c1cccc(NC(=O)CSc2nc3c(cc2C#N)C(=O)CC(C)(C)C3)c1 do in these assays?
bCat nuc transl: 6; Rad51 HR inh: 0; TbHK1 inh: 0; Dynein transport: 0.53; MT stabilizer: 24*

Results for COC(=O)c1cc(C(=O)N2CCN(c3cccc(Cl)c3)CC2)cc([N+](=O)[O-])c1 ?
bCat nuc transl: 100*; Rad51 HR inh: 7; TbHK1 inh: -2; Dynein transport: 0.096; MT stabilizer: 13

What do the screens show for `COc1cccc(-c2cc(=O)c3cc(NC(C)=O)ccc3[nH]2)c1`?
Rad51 HR inh: -2; TbHK1 inh: -13; Dynein transport: -0.23; MT stabilizer: 30*

Results for CCCOCCOC(=O)c1[nH]c2c(c1C)C(=O)CC(c1cc(OC)ccc1OC)C2 (stereo unspecified) ?
bCat nuc transl: 4; Rad51 HR inh: -2; TbHK1 inh: 2; Dynein transport: -0.62; MT stabilizer: 11*

How did CCOC(=O)CNC(=O)CSc1nnc(-c2ccco2)n1Cc1ccco1 do in these assays?
bCat nuc transl: -2; TbHK1 inh: 7; Dynein transport: -0.27; MT stabilizer: 3

Results for Cc1cc(Nc2nc3ccccc3nc2Cl)n(-c2ccccc2)n1 ?
Rad51 HR inh: 3; TbHK1 inh: -15; Dynein transport: -0.72; MT stabilizer: 12*

Results for COc1ccc(-c2cc3nc4n(c(=O)c3s2)CCC4)cc1 ?
Rad51 HR inh: 4; TbHK1 inh: -31; Dynein transport: -0.93; MT stabilizer: 2

Results for Cc1ccc(-n2ncc3c(NCc4ccco4)ncnc32)cc1C ?
bCat nuc transl: 0; Rad51 HR inh: 10; TbHK1 inh: -4; Dynein transport: -1.1; MT stabilizer: 9.4*
